SIRT5 inh: blocks human SIRT5 desuccinylation of peptide; AID 652115; inhibition, % at 15 µM; hit rate 1.1% among 330,000; Purified SirT5, succinyl-peptide AMC, trypsin-coupled fluorescence; Q9NXA8; in the data active = inhibition above about 15%; inconclusive = no clear call, values can overlap the other calls
Ecoli rRNA inh: selective bacterial rRNA inhibition in E. coli; E. coli WT GFP vs humanized-ribosome RFP mutants, fluorescence, 24 h; stronger effect = lower value; DMSO median 0, no signal -100; GFP signal change (wild-type ribosome), % (test concentration not listed); hit rate 1.6% among 350,000; AID 720706;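 active = significant combined selectivity score with lowered wild-type GFP, culture density cut under 30%, mutant RFP and density less affected; inactive = any of these conditions unmet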
FGF22 binding-1: FGF22 (human) thermal shift binding. recombinant FGF22 thermal shift, SYPRO orange fluorescence; percent of sucrose octasulfate shift, DMSO zero. activity (Tm shift, normalised), % at 9.99 µM. hit rate 1.5% among 340,000. Q9HCT0;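 active = mean Tm shift, scaled 0 neutral to 100 positive control, at about 1.3% or above, every replicate too, limit read from the data; inconclusive = no clear call, values can overlap the other calls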
Target sequence (Q9HCT0 whole entry, looked up): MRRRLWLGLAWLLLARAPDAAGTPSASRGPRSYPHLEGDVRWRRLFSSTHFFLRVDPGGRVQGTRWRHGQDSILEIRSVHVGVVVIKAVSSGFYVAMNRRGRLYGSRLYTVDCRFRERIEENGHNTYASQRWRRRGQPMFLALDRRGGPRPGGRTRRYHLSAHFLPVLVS
FN deposition inh: fibronectin deposition inhibition. AH1F fibroblasts, Alexa488-fibronectin deposition fluorescence, overnight. inhibition, % at 12.6 µM. hit rate 0.086% among 350,000. AID 743247;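 active = mean inhibition across replicates of 30% or more, regardless of how many single replicates reach that level; inconclusive = mean under 30% yet at least half of replicates reach 30%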;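 note: positive control wells lacked labelled fibronectin entirely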
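test system = AH1F fibroblasts assembling fluorescent fibronectin matrix | quantity = 10000 AH1F cells per well | buffer or medium = DMEM plus 2% serum, read in PBS | doses = single dose, pinned | incubation = 1 h cell attachment, overnight exposure to compound and label | detection = fluorescence at 485 nm excitation, 525 nm emission | read-out basis = inhibition from reduced deposited-fibronectin fluorescence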
Statin myotox sup: suppression of simvastatin myotoxicity; C2C12 myotubes + simvastatin, ATP luminescence, 48 h; scaled: DMSO 0, geranylgeraniol control 100; AID 602340; rescue of ATP level, % at 7.49 µM; hit rate 0.78% among 330,000;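 active = mean ATP rescue above about 67%, or every replicate alone reaching that limit, limit read from the data, passing the limit was not always enough; inconclusive = no clear call, values can overlap the other calls; inactive = mean under the limit and some replicate under it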;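 note: myotubes were challenged with 10 µM simvastatin during compound exposure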
E-selectin induc: E-selectin induction on HUVECs. HUVEC E-selectin immunofluorescence imaging; normalized: neutral wells 0, TNF-alpha wells 100. P16581. hit rate 0.37% among 260,000. activation, % at 7.58 µM;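 active = mean E-selectin-positive cell signal at least 10% of the positive control, reached in at least 60% of replicates, without over 20% cell loss; inconclusive = no rule given, readout overlaps actives, possibly toxicity-flagged; inactive = the rest, including those meeting only one limit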
Target sequence (P16581 whole entry, looked up): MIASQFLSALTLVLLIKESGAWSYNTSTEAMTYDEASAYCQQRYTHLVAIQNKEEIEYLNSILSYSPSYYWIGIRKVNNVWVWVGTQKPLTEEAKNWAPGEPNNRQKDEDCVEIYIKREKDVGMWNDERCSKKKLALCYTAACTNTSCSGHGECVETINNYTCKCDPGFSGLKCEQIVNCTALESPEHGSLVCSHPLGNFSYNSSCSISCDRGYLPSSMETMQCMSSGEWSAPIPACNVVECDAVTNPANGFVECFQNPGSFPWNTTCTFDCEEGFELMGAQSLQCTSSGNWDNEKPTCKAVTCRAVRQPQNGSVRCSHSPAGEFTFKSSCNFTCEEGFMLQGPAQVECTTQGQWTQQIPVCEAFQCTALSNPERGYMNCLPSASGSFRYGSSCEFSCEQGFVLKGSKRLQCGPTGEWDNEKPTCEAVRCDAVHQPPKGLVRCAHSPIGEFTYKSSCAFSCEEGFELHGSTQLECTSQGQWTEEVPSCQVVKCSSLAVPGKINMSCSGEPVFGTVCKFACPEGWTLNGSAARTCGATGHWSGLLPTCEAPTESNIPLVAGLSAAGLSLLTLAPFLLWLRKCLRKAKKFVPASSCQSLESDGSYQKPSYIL
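Read-out basis: % PE-positive cells; Test system: HUVEC primary endothelial cells; Technique: immunofluorescence imaging; Dosing: single-point compound dose.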
FGF22 binding-2: binders of human FGF22 by thermal shift; thermal shift activity, °C (ΔTm) at 38 µM; shares compounds with FGF22 binding-1; AID 720646; hit rate 2% among 1,000; recombinant FGF22 thermal shift, SYPRO orange fluorescence;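 active = fitted rise in melting shift crosses a set limit at or below the top valid dose tested; inconclusive = flat fit at mid-level activity, or a poor quality fit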
TSA no protein: shows thermal shift signal without protein, FGF22 counter-screen; compound-only SYPRO orange thermal shift counter-screen, no protein; shares compounds with FGF22 binding-1; AC50, µM (doses to about 38 µM); hit rate 2% among 1,000;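 active = rising signal whose fitted curve reaches the 0.54 level within the top valid dose, showing a melting point, actives reach about 13 µM in these data; inactive = the rest, including activity in the opposite direction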; note: value is where the raw curve crosses a fixed level and not half-maximal
Starred values were filed as active, the others as inactive; i = inactive; ? = inconclusive; / = no result shown; [ ] = dose if it differs, or a comment. An excerpt weighted towards active compounds, which were near 4% of everything screened.

SMILES | SIRT5 inh | Ecoli rRNA inh | FGF22 binding-1 | FN deposition inh | Statin myotox sup | E-selectin induc | FGF22 binding-2 | TSA no protein
C[C@@H]1CN([C@H](C)CO)S(=O)(=O)c2ccc(-c3cccc(C(=O)N(C)C)c3)cc2O[C@H]1CN(C)C(=O)Cc1ccccn1 | -2.3 | 1.2 | 0.1 | -16.5 | -2.8 | 0.3 | / | /
CO[C@H]1CN(C)C(=O)c2cc(NC(=O)c3cccc(F)c3)ccc2OC[C@H](C)NC[C@@H]1C | -6.1 | 0.5 | 2.0* | 0.0 | 16.7 | 0.2 | 0.095 | i
O=C(C[C@H]1CC[C@@H]2[C@H](COC[C@@H](O)CN2Cc2cc(F)ccc2F)O1)N1CCc2ccccc2C1 | 1.5 | -9.9 | -0.1 | 3.7 | 12.2 | -0.1 | / | /
O=C(Nc1cc(Cl)cc(Cl)c1)N[C@H]1CC[C@H](CCNS(=O)(=O)c2cccc(F)c2)O[C@@H]1CO | 2.2 | -59.2 | 2.4* | -4.6 | 14.7 | 0.3 | 0.126[42 µM] | i
Cc1noc(C)c1S(=O)(=O)Nc1cccc2c1O[C@@H](CN(C)C)[C@@H](C)CN([C@H](C)CO)C2=O | -1.3 | 9.3 | -0.1 | -1.1 | -8.4 | -6.0 | / | /
Cc1cccc(C(=O)NCC(=O)OCC(=O)c2cc(C)n(CC3CCCO3)c2C)c1 (stereo not given) | -0.1 | -6.2 | 0.2 | -3.0 | / | 2.2 | / | /
C[C@H](CO)N1C[C@H](C)[C@H](CN(C)C(=O)Nc2ccc(F)cc2)Oc2ccc(NC(=O)Nc3ccc4c(c3)OCO4)cc2CC1=O | / | -0.2 | -0.1 | / | 19.3 | -0.1 | / | /
COc1ccc(CCNC(=O)c2cc([N+](=O)[O-])ccc2N2CCOCC2)cc1 | 0.9 | 7.8 | 0.0 | 2.4 | 4.0 | 0.3 | / | /
O=C(C(=NNc1ccccc1)c1ccccc1)c1ccccc1 | / | -8.6 | -0.1 | 3.7 | 7.1 | -0.1 | / | /
C[C@H](CO)N1C[C@H](C)[C@@H](CN(C)C(=O)CN(C)C)Oc2cc(C3=CCCCC3)ccc2S1(=O)=O | 4.5 | 1.5 | 1.6* | -4.4 | 8.5 | -0.3 | 0.122[42 µM] | i
COc1ccc([C@H]2C/C=C\C[C@@H](c3cccc(Cl)c3)NC(=O)[C@H](c3ccccc3)CC(=O)N2)c(OC)c1 | / | 4.8 | / | -27.2 | / | / | / | /
CC1(C)C(=O)OC(C(=O)c2ccccc2)C(C)(C)C1=O (stereo not given) | / | / | / | -5.9 | 1.7 | / | / | /
Cc1noc(C)c1S(=O)(=O)N(C)C[C@H]1Oc2ccc(NS(=O)(=O)c3cccs3)cc2C(=O)N([C@@H](C)CO)C[C@H]1C | 6.4 | -0.3 | 2.1* | / | 11.7 | -0.5 | 0.124 | i
CC(C)NC(=O)N(C)C[C@H]1Oc2cc(C#C[C@@H](C)O)ccc2S(=O)(=O)N([C@@H](C)CO)C[C@H]1C | -2.4 | 0.6 | -0.2 | -8.0 | 0.2 | 1.0 | / | /
CCNC(=O)Nc1ccc2c(c1)C(=O)N(C)[C@@H]1CC[C@@H](CC(=O)NCC3CC3)O[C@@H]1CO2 | / | -0.4 | -0.2 | -3.6 | -1.2 | 0.6 | / | /
Cc1cccc(Cn2ncc(Cl)c(Cl)c2=O)c1 | -3.2 | -40.5 | 38.9* | / | 52.9 | / | 0.012 | i
COc1cccc(-c2ccc([C@@H]3[C@@H](C#N)N(C(=O)c4ccccn4)[C@@H]3CO)cc2)c1 | 6.2 | -10.4 | -0.5 | 12.0 | 1.7 | -0.1 | / | /
COC(=O)CN1C(=S)N(c2ccc(F)cc2)C(=O)C1CC(=O)Nc1ccccc1 (stereo not given) | -4.5 | -6.1 | 1.6* | 0.7 | / | 5.9 | 0.007 | i
Cc1noc(C)c1NC(=O)Nc1cccc2c1O[C@H](CN(C)Cc1ccc(Oc3ccccc3)cc1)[C@H](C)CN([C@H](C)CO)C2=O | -3.4 | -2.3 | 0.1 | 6.6 | / | 0.3 | / | /
COCC(=O)N1CC[C@@H]2[C@@H](CO)Nc3ccc(-c4ccc(C#N)cc4)cc3[C@@H]21 | / | -0.4 | -0.3 | 5.8 | 7.5 | -0.5 | / | /
COc1cc2ccccc2cc1C(=O)OCC(=O)c1c(N)n(C)c(=O)n(C)c1=O | 0.1 | -1.9 | 17.2* | 2.7 | 1.9 | 0.3 | 0.074 | i
C=C(C)Cn1c(SCCN2CCOCC2)nc2c1c(=O)[nH]c(=O)n2C | / | / | / | -8.1 | 5.7 | / | / | /
O=C(O)c1ccc(Cl)c(S(=O)(=O)Nc2ccc(S(=O)(=O)N3CCCC3)cc2)c1 | 4.5 | 1.2 | 1.4* | 0.3 | -1.9 | 0.1 | -0.133 | i
CCOC(=O)Cn1c2ccccc2n2nc(CCC(=O)O)c(=O)nc12 | -10.5 | 14.8 | 18.7* | 0.1 | 7.9 | -0.6 | 0.081 | i
COc1cc(NC(=O)c2cccs2)c(OC)cc1NC(=O)Nc1ccc(F)cc1 | -3.8 | 0.3 | 1.4* | -0.6 | -2.3 | / | -0.01 | i
SMILES | SIRT5 inh | Ecoli rRNA inh | FGF22 binding-1 | FN deposition inh | Statin myotox sup | E-selectin induc | FGF22 binding-2 | TSA no protein
N#C[C@H]1[C@H](c2ccccc2-c2ccccc2F)[C@@H](CO)N1C(=O)C1CCC1 | -3.1 | -8.8 | 1.4* | -6.9 | / | 0.0 | 0.141[42 µM] | i
C#CC[N+](CC)(CC)CC#Cc1ccccc1 | -4.6 | 16.1 | 0.2 | 0.0 | -0.9 | 0.0 | / | /
O=C(COc1cccc(Cl)c1)NCC(c1cccs1)N1CCOCC1 (stereo not given) | 4.5 | -2.9 | 1.6* | -0.3 | 0.7 | -0.4 | -0.063 | i
Cc1ccc(CN2CCNC(=O)C2CC(=O)N(C)C2CCCCC2)cc1 (stereo not given) | -0.1 | 3.8 | 1.5* | 4.1 | -4.8 | -0.3 | 0.102 | i
CC(C)C[C@@H](CN(C)N=O)N(C[C@H](Cc1ccccc1)N(CCc1ccccc1)N=O)N=O | 10.4 | 8.4 | 1.6* | 8.4 | -11.4 | 0.5 | 0.029 | i
C[C@H](O)C#Cc1ccc2c(c1)O[C@H](CN(C)C(=O)Cc1ccccn1)[C@@H](C)CN([C@H](C)CO)S2(=O)=O | -1.2 | 4.0 | 1.4* | / | / | 0.2 | -0.082 | i
Cc1ccc(NC(=O)c2ccc(OCc3c(C)noc3C)cc2)c(C)c1 | -6.4 | -19.4 | 1.6* | -0.5 | 10.9 | -0.4 | / | i
Cn1c(C(=O)NCCc2c[nH]c3ccccc23)cc2sccc21 | -3.1 | -3.2 | 1.6* | 2.9 | -2.1 | 0.3 | 0.002 | i
O=[N+]([O-])c1ccc(Nc2cccc(F)c2)nc1 | 2.5 | -7.8 | 3.5* | 2.7 | 4.3 | -0.1 | 0.143 | i
Cc1c2c(n3c(nc4ccccc43)c1C#N)N(CCN(C)C)CC2 | -41.5 | 11.3 | 1.4* | -12.2 | / | 0.1 | 0.03 | i
O=C(C[C@H]1CC[C@H](NC(=O)Nc2cc(F)ccc2F)[C@@H](CO)O1)Nc1ccc(-c2ccccc2)cc1 | -1.6 | -7.0 | 1.6* | -21.9 | 4.8 | -0.2 | 0.078[42 µM] | i

Screens: PubChem, Broad Institute
